Source: ChEMBL document CHEMBL3875149, “New piperidine-hydrazone derivatives: Synthesis, biological evaluations and molecular docking studies as AChE and BChE inhibitors” (Eur J Med Chem, 2016)

What was measured:
Cholinesterase = Cholinesterase (Equus caballus, UniProt P81908); assay: Inhibition of horse serum butyrylcholinesterase by Ellman's method
In short: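 Spectrophotometric Ellman assay using horse serum BChE, run alongside a parallel electric eel AChE assay. Inhibition reported as IC50 in µM.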

[1] = Cytotoxicity against human A549 cells assessed as decrease in cell viability after 24 hrs by MTT assay; assay type: functional, cell-based; settings: A549, 24 h
In short: (§1)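 A549 cells were kept in RPMI and BJ fibroblasts in EMEM, each with 10% FBS and 1% penicillin/streptomycin at 37℃ and 5% CO2. MTT was added at 0.5 mg/mL final for 3 h, formazan was dissolved in DMSO and read at 540 nm. Survival is expressed as % of the 0.1% DMSO control, and IC50 was derived from it.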

[2] = Antioxidant activity assessed as DPPH free radical scavenging activity after 2 hrs by spectrophotometric analysis; assay type: functional
In short: (§2)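 Spectrophotometric radical-scavenging or β-carotene bleaching test, with DMSO as negative control and BHT and α-tocopherol as positive controls. The value is reported as IC50 in µM.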

[3] = Antioxidant activity assessed as cupric reducing capacity after 1 hr by spectrophotometric analysis; assay type: functional
[4] = Antioxidant activity assessed as ABTS radical scavenging activity by spectrophotometric analysis; assay type: functional; in short: as §2
Acetylcholinesterase = Acetylcholinesterase (Electrophorus electricus, UniProt O42275); assay: Inhibition of electric eel acetylcholinesterase using acetylthiocholine iodide as substrate by Ellman's method
Chain of Acetylcholinesterase (O42275 whole entry): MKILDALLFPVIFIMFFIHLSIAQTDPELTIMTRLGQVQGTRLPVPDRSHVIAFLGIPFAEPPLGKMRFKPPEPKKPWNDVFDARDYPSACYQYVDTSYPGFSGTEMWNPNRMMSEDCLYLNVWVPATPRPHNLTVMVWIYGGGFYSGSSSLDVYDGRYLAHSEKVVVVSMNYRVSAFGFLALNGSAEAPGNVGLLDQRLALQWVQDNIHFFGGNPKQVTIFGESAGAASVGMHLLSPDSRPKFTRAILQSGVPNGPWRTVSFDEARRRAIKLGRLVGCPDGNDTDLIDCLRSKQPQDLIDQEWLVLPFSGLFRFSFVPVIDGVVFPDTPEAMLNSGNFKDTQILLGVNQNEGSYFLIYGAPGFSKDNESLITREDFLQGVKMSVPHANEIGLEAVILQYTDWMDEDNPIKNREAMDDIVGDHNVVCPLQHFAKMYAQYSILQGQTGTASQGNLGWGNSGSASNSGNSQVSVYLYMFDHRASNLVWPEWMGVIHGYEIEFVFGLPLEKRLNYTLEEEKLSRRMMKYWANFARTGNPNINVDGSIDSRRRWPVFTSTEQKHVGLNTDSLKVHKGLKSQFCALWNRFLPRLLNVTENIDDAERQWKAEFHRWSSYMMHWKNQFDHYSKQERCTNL

[5] = Antioxidant activity assessed as inhibition of beta carotene/ linoleic acid peroxidation after 120 mins by spectrophotometric analysis; assay type: functional; in short: as §2
[6] = Cytotoxicity against human BJ cells assessed as decrease in cell viability after 24 hrs by MTT assay; assay type: toxicity, cell-based; in short: as §1

Chain of Cholinesterase (P81908 whole entry): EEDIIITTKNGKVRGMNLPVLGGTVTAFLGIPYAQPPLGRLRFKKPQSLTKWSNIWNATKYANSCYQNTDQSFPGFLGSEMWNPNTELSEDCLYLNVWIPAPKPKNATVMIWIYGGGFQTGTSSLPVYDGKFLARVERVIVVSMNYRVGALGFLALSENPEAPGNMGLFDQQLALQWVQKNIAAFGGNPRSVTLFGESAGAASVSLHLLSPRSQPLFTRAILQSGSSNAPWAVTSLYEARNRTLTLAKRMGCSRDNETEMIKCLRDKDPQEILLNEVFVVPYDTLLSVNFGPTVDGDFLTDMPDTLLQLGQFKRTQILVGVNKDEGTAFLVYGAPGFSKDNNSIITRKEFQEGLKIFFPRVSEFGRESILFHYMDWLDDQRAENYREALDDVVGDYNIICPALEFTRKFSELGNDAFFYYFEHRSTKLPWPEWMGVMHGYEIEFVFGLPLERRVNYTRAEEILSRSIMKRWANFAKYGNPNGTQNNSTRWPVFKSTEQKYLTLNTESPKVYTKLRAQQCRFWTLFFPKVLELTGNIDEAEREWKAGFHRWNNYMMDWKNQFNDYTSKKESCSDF

Row | Compound | IC50 (Cholinesterase) [µM] | IC50 [1] [µM] | IC50 [2] [µM] | A0.5 [3] [µM] | IC50 [4] [µM] | IC50 (Acetylcholinesterase) [µM] | IC50 [5] [µM] | IC50 at 24 h [6] [µM]
1 | CCOC(=O)N1CCC(=NNC(=O)c2ccc(OC)cc2)CC1 | 82.2 | > 400 | 85.4 | 36.9 | 38.3 | 101 |  | 
2 | Cc1c(C)c2c(c(C)c1O)CC[C@@](C)(CCC[C@H](C)CCC[C@H](C)CCCC(C)C)O2 [ALPHA-TOCOPHEROL] |  |  | 12.3 | 40.5 | 4.87 |  | 4.5 | 
3 | COc1ccc(C(=O)NN=C2CC(c3ccccc3)NC(c3ccccc3)C2)cc1 (configuration not stated) | 110 | > 400 | 75.8 | 77.7 | 27.9 | 92.2 | 34.5 | > 400
4 | O=C(NN=C1CC(c2ccccc2)NC(c2ccccc2)C1)c1ccc(F)cc1 (configuration not stated) | 72.8 | > 400 | 66 | 59.6 | 83.7 | 91.1 | 56.6 | > 400
5 | O=C(NN=C1CC(c2ccccc2)NC(c2ccccc2)C1)c1ccccc1 (configuration not stated) | 66 | > 400 | 42 | 45.4 | 238 | 99.7 | 41.9 | > 400
6 | Cc1cc(C(C)(C)C)c(O)c(C(C)(C)C)c1 [BUTYLATED HYDROXYTOLUENE] |  |  | 55 | 3.8 | 2.91 |  | 2.34 | 
7 | CCOC(=O)N1CCC(=NNC(=O)c2ccc([N+](=O)[O-])cc2)CC1 | 156 | > 400 | 51.7 | 13.3 | 10.9 | 125 | 40.2 | > 400
8 | O=C(NN=C1CC(c2ccccc2)NC(c2ccccc2)C1)c1ccc(C(F)(F)F)cc1F (configuration not stated) | 117 | > 400 | 70.2 | 85.2 | 63.5 | 90.1 | 41.1 | > 400
9 | O=C(NN=C1CC(c2ccccc2)NC(c2ccccc2)C1)c1ccc(Cl)cc1 (configuration not stated) | 35.3 | > 400 | 96.7 | 49.8 | 67.9 | 41.2 | 43.6 | > 400
10 | O=C(NN=C1CC(c2ccccc2)NC(c2ccccc2)C1)c1ccc([N+](=O)[O-])cc1 (configuration not stated) | 86.8 | > 400 | 88.1 | 17.8 | 170 | 63.9 | 45.2 | > 400
11 | Cc1ccc(C(=O)NN=C2CC(c3ccccc3)NC(c3ccccc3)C2)cc1 (configuration not stated) | 50.1 | > 400 | 53.3 | 50.6 | 64.1 | 74.9 | 69 | > 400
12 | CCOC(=O)N1CCC(=NNC(=O)c2ccc(C(F)(F)F)cc2)CC1 | 91.6 |  | 33.8 | 51.4 | 23.5 | 136 | 49.3 | > 400
13 | CCOC(=O)N1CCC(=NNC(=O)c2ccc(C(F)(F)F)cc2F)CC1 | 95.1 | > 400 | 86 | 27.3 | 59.5 | 123 | 77.4 | > 400
14 | O=[N+]([O-])c1ccc(NN=C2CC(c3ccccc3)NC(c3ccccc3)C2)c([N+](=O)[O-])c1 (configuration not stated) |  | > 400 | 20 | 29.2 | 19.2 |  | 28.2 | > 400
15 | CCOC(=O)N1CCC(=NNC(=O)c2ccc(Cl)cc2)CC1 | 69.5 | > 400 | 59 | 23.5 | 63.9 | 81.8 | 72.3 | > 400
16 | CCOC(=O)N1CCC(=NNC(=O)c2ccc(F)cc2C(F)(F)F)CC1 | 99.6 | > 400 | 86.8 | 25.6 | 41.9 | 124 | 68.2 | > 400
17 | CCOC(=O)N1CCC(=NNC(=O)c2ccc(C)cc2)CC1 | 76.9 | > 400 | 75.5 | 11.1 | 28.1 | 94.8 | 52.5 | > 400
18 | O=C(NN=C1CC(c2ccccc2)NC(c2ccccc2)C1)c1ccc(F)cc1C(F)(F)F (configuration not stated) | 52.4 | > 400 | 88.3 | 88.2 | 88.5 | 49.5 | 115 | > 400
19 | CCOC(=O)N1CCC(=NNC(=O)c2ccc(F)cc2)CC1 | 113 | > 400 | 74.8 | 4.16 | 39.2 | 128 | 65.5 | > 400
20 | O=C(NN=C1CC(c2ccccc2)NC(c2ccccc2)C1)c1ccc(C(F)(F)F)cc1 (configuration not stated) | 99.1 | > 400 | 65 | 92.1 | 153 | 84.4 | 55.3 | > 400
